# An excerpt weighted towards active compounds, which were near 4.5% of everything screened.
# XBP1 UPR activ: activators of adaptive arm of unfolded protein response (XBP1). CHO-XBP1 luciferase reporter, IRE1-XBP1 UPR activation, luminescence; percent of tunicamycin response, DMSO as zero. activation, % at 20 µM. hit rate 0.33% among 330,000;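 active means versus positive control, 20 µM dose yields 30% or more activation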
#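 Assay system: CHO-XBP1 luciferase reporter cells; Schedule: 6 h treatment, 37 °C; Detection: glow luminescence from Steady-Glo reagent; Benchmarks: high control tunicamycin 10 µg/mL final, low control DMSO vehicle only.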
# HCV NS3 hel inh: blocks Hepatitis C virus NS3 helicase unwinding | NS3 helicase DNA unwinding, Cy5 molecular beacon fluorescence | hit rate 0.56% among 290,000 | AID 1800 | inhibition, % at 10.9 µM;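 active means inhibition above the mean of all tested compounds plus 3 SD, set per campaign, cut at about 35% in these data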
#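 System: Hepatitis C virus NS3 helicase domain fragment enzyme | Reagent: Annealed dual-labelled DNA beacon duplex, ATP-started | Compound dosing: 10.9 µM single point, 0.8% DMSO | Incubation: 1 h reaction at 25 °C, ATP-initiated | Technique: Cy5 fluorescence | Evaluation: Percent inhibition from t60/t0 fluorescence ratio | Benchmarks: Low DMSO, high thioflavine S at 110 µM | Replication: Singlicate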
# UPR CHOP act: apoptotic UPR (CHOP) activation; CHO-CHOP luciferase reporter, luminescence; percent of tunicamycin response over DMSO baseline; activation, % at 10 µM; hit rate 0.34% among 330,000;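 active means at 10 µM dose, activation of 40% or more, normalized to positive control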
#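 Test system: CHO CHOP reporter cells. Input: 500 CHO-CHOP cells per well. Medium: F12 with 10% FBS. Technique: luciferase luminescence. Measure: percent activation relative to tunicamycin control. Dosing: 10 µM compound, 0.5% DMSO. Timing: 16-18 h cell attachment, then 6 h compound exposure, 37 °C.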
# PfM18AAP inh: PfM18AAP enzyme inhibition; recombinant PfM18AAP, H-Glu-NHMec fluorogenic cleavage; inhibition, % at 7.35 µM; hit rate 1.2% among 290,000; AID 1822;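 active means inhibition above the campaign mean inhibition over all tested compounds plus 3 SD, cut at about 28% in these data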
# p97 ATPase inh: human p97 ATPase inhibition. recombinant p97 ATPase, Kinase-Glo ATP luminescence, 3 h. inhibition, % at 8 µM. hit rate 0.42% among 220,000. AID 1481; in the data active means inhibition above about 15%
# Target sequence (P55072 whole entry, looked up): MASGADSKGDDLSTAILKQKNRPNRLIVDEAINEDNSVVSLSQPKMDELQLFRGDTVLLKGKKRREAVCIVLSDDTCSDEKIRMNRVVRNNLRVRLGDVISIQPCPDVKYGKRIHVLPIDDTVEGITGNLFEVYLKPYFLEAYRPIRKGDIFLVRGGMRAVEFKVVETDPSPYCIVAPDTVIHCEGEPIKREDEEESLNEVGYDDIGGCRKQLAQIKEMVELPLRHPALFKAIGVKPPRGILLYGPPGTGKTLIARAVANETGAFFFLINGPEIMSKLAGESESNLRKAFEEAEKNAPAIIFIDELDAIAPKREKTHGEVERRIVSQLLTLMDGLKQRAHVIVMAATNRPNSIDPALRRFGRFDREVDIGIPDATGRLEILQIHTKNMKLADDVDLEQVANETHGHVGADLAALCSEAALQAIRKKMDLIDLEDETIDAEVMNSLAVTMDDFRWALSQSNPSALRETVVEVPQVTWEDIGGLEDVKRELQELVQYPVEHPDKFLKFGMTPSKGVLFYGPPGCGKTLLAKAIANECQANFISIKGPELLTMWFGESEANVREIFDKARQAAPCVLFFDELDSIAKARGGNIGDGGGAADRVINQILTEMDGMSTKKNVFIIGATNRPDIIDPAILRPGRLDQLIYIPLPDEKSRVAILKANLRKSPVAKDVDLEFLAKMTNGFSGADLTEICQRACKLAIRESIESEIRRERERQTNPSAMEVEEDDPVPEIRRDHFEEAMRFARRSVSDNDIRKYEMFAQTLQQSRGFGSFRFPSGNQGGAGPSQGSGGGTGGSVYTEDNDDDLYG
# CHOP inhibitor: blocks CHOP induction under ER stress | hit rate 3.8% among 220,000 | inhibition, % at 10 µM | CHO-K1 CHOP-promoter luciferase, tunicamycin-induced, 15-18 h;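 active means compounds that reduced the stress-induced luciferase reporter signal by more than about 70% of percent inhibition, limit read from the data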
# CHOP inh conf: confirmation of CHOP induction inhibitors; hit rate 45% among 2,100; AID 504437; CHO-CHOP promoter luciferase reporter, tunicamycin-induced, luminescence; inhibition, % at 10 µM; shares compounds with CHOP inhibitor;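 active means mean of three repeat readings of reporter signal inhibition above a set limit, cut at about 70% in these data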
# A number is an active result; 0 = inactive; - = no result given.
SMILES,XBP1 UPR activ,HCV NS3 hel inh,UPR CHOP act,PfM18AAP inh,p97 ATPase inh,CHOP inhibitor,CHOP inh conf
CC(C)CCN(C(=O)Cc1ccc(Cl)c(Cl)c1)c1c(N)n(Cc2ccccc2)c(=O)[nH]c1=O,0,0,0,0,0,103.4,108.4
COc1cc(OC)c(NC(=O)c2sc3ncn(CC(=O)N4CCN(c5ccccn5)CC4)c(=O)c3c2C)cc1Cl,0,0,0,0,-,-,-
OCCCNc1cc(-c2ccnc(Nc3cccc(Cl)c3)n2)ccn1,0,-,0,-,-,102.6,106.9
CCc1cc(SC#N)cc(CC)c1NC(=O)CCl,0,0,0,0,0,97,0
Cc1cccc(N2NC(=O)/C(=C/c3ccc(-c4ccc(Cl)c(C(=O)O)c4)o3)C2=O)c1,-,0,-,0,0,0,-
COc1cccc(CC2(CO)CCCN(Cc3cc4ccccc4[nH]3)C2)c1 (centres undefined),0,0,0,0,0,0,-
CCCOC(=O)c1ccc(Oc2cn[nH]c2-c2ccc(OCC)cc2O)cc1,0,0,0,0,0,107.0,123.7
CCN(CC)c1ccc2c(c1)oc(=O)c1c(Cl)cc(=O)oc12,0,0,0,0,0,107.8,0
CC/C(=N\Nc1ccccc1[N+](=O)[O-])c1ccc(O)cc1,0,0,0,0,0,99.6,0
CC(=O)OCCCNc1cc(Sc2ccc(Cl)cc2)c2nonc2c1[N+](=O)[O-],-,0,-,0,0,109,114
Cc1nnc(SCC(=O)Nc2cc(C(N)=O)cc(C(N)=O)c2)n1-c1ccccc1,0,0,0,0,-,-,-
O=C(O)COc1ccc(=O)n(-c2ccccc2)n1,0,0,0,0,0,0,-
CCOc1ccc2oc(C(=O)NNC(=O)c3csc(N4CCOCC4)n3)c(C)c2c1,0,0,0,0,-,-,-
Cc1ccc(-c2cc(C(=O)NCc3cnn(C)c3)c3cc(Br)ccc3n2)cc1,0,0,0,0,0,101,0
Cc1ccc2nc(NC(=O)c3ccc4ncsc4c3)sc2c1,0,0,0,0,0,103,0
Cc1ccc(OCCCn2ccnc2)c(Br)c1,0,0,0,0,-,-,-
O=C(Nc1cccc(-c2nc3ncccc3o2)c1)c1sc2ccccc2c1Cl,0,0,0,0,0,103.6,103.4
CC(C)C[C@H](NC(=O)c1[nH]cnc1C(=O)N[C@@H](C)C(=O)OC(C)(C)C)C(=O)OC(C)(C)C,0,-,0,-,-,104,134
COc1ccccc1OCc1cc(C(=O)NCc2ccc(N3CCCC3=O)cc2)no1,0,0,0,0,-,-,-
Cc1ccc(O)c(CNc2cccc3cccnc23)c1,0,0,0,0,0,0,-
Cc1ccc(C(=O)CC(=O)c2ccccc2C)c(O)c1,0,0,0,0,-,-,-
CCCC(=O)OCCNc1cc(Sc2nc3ccccc3[nH]2)c2nonc2c1[N+](=O)[O-],0,0,0,0,0,110,138
O=S(=O)(c1ccc(Cl)cc1)c1cnc(-c2cccnc2)nc1-c1ccccc1,0,0,0,0,0,99.5,0
CCOc1ccc(-c2[nH]ncc2Oc2cccc(OC)c2)c(O)c1,0,0,0,0,0,107.4,0
Oc1ccc(N=Nc2cccc(Cl)c2)cc1C=Nc1ccc(N2CCOCC2)cc1,-,0,-,0,0,0,-
SMILES,XBP1 UPR activ,HCV NS3 hel inh,UPR CHOP act,PfM18AAP inh,p97 ATPase inh,CHOP inhibitor,CHOP inh conf
CCNS(=O)(=O)c1ccc(CCC(=O)N2CCN(c3ccccc3)CC2)cc1,0,0,0,0,-,-,-
Cc1cc(N=Cc2c(O)n(-c3ccc(C)c(C)c3)c(=O)c3ccccc23)no1,-,0,-,0,0,0,-
CCC/C(C(=O)NCCO)=C1/c2ccccc2C(=O)N1c1ccccc1,0,-,0,-,-,-,-
CC(Sc1nnc(C2CC2)n1Cc1ccccc1)C(=O)N1CCNC1=O (centres undefined),0,-,0,-,-,-,-
CC1(c2nnc(Cc3ccccc3)o2)CC(c2ccc(OC(F)(F)F)cc2)=NO1 (centres undefined),0,-,0,-,-,-,-
CC(C)C[C@H](NC(=O)c1nc[nH]c1C(=O)NCC(=O)OCc1ccccc1)C(=O)OCc1ccccc1,0,0,0,0,-,-,-
COc1ccc2c(c1)CCCC21NC(=O)N(CC(=O)NCc2cccs2)C1=O (centres undefined),0,-,0,-,-,-,-
COc1ccccc1CCNC(=O)c1cc(-c2ccncc2)nc2ccc(Br)cc12,-,0,-,0,0,104,0
COc1ccc2c(c1)[nH]c(=O)c1sc3ccccc3c12,0,0,0,0,0,108,0
O=C1c2ccccc2-c2onc3ccc(Oc4ccccc4)c1c23,0,0,0,0,0,106,84
Cc1cc(C)cc(Cn2ncc(Cl)c(Cl)c2=O)c1,-,0,-,0,0,105.9,0
O=C(Nc1cccc(C(F)(F)F)c1)NC1CCN(S(=O)(=O)c2ccc(F)cc2)CC1,0,0,0,0,0,100,94
N#Cc1cnn2c3c(cnc12)C(=O)N1CCc2ccccc2C1C3 (centres undefined),0,0,0,0,0,0,-
COc1ccc2c(-c3cc4ccc(OCc5ccc(F)cc5)cc4oc3=O)cc(=O)oc2c1,-,0,-,0,0,103,0
COc1ccc(/C=N/NC(=O)c2cc3c(ccc4ccccc43)o2)cc1OC,0,0,0,0,-,-,-
COC(=O)c1ccccc1NC(=S)NC(=O)c1ccc2ccccc2c1,0,0,0,0,0,0,-
Cc1cccc(NC(=S)NC(NC(=O)OCc2ccccc2)C(Cl)(Cl)Cl)c1 (centres undefined),0,0,0,0,0,106,103
CCc1ccc(OCC(=O)NC(NC(=S)Nc2ccccc2)C(Cl)(Cl)Cl)cc1 (centres undefined),0,0,0,0,0,105,105
CC(=O)Nc1ccc(S(=O)(=O)Nc2nnc(Cc3ccc(Cl)cc3)s2)cc1,0,0,0,0,-,-,-
Cc1cc(C)nc(SCc2ccc(C(=O)N/N=C/c3ccc(C(=O)O)cc3)cc2)n1,0,0,0,0,0,0,-
Cc1cccnc1NC(=O)c1c(O)c2ccccc2n(C)c1=O,0,0,0,0,0,98,100
CC(C)C[C@H](NC(=O)c1nc[nH]c1C(=O)NCC(=O)OC(C)(C)C)C(=O)OCc1ccccc1,0,-,0,-,-,101,114
Cc1cccc(NC(=O)NCc2ccc3c(c2)cc(C)n3C)c1,0,0,0,0,0,106,0
Clc1ccc(-c2nnc3sc(-c4ccc(Br)o4)nn23)cc1,0,0,0,0,0,0,-
Nc1ncnc2c1nc(Br)n2C1OC2COP(=O)(O)O[C@@H]2C1O (some centres undefined),-,-,-,-,-,0,-
COC(=O)c1c(C)[nH]c(O)c1C=Nc1ccc(C(C)C)cc1,0,0,0,0,0,0,-
